Results taken from ChEMBL document CHEMBL3124871, “Synthesis and pharmacological characterization of 1-benzyl-4-aminoindole-based thyroid hormone receptor β agonists” (Bioorg Med Chem, 2014).

Assays:
[1] = test system: Rattus norvegicus; experiment: Toxicity in cholesterol-fed Sprague-Dawley rat assessed as total T4 level at 150 mg/kg/day, po qd for 1 week measured 3 to 6 hrs post last dose (reference value: 3.8 +/- 0.9 ug/dl); assay type: organism-based; parameters: route oral; conditions: in vivo
[2] = test system: Rattus norvegicus; experiment: Toxicity in cholesterol-fed Sprague-Dawley rat assessed as TSH level at 150 mg/kg/day, po qd for 1 week measured 3 to 6 hrs post last dose (reference value: 3.0 +/- 1.0 uIU/ml); assay type: organism-based; parameters: route oral; conditions: in vivo
[3] = test system: Rattus norvegicus; experiment: Toxicity in cholesterol-fed Sprague-Dawley rat assessed as heart weight at 150 mg/kg/day, po qd for 1 week measured 3 to 6 hrs post last dose (reference value: 1.14 +/- 0.12 g); assay type: organism-based; parameters: route oral; conditions: in vivo
[4] = test system: Rattus norvegicus; experiment: Toxicity in cholesterol-fed Sprague-Dawley rat assessed as heart rate at 150 mg/kg/day, po qd for 1 week measured 3 to 6 hrs post last dose (reference value: 383.0 +/- 26.7 bpm); assay type: organism-based; parameters: route oral; conditions: in vivo
[5] = test system: Rattus norvegicus; experiment: Toxicity in cholesterol-fed Sprague-Dawley rat assessed as total T4 level at 6 mg/kg/day, po qd for 1 week measured 3 to 6 hrs post last dose (reference value: 3.8 +/- 0.9 ug/dl); assay type: organism-based; parameters: route oral; conditions: in vivo
[6] = test system: Rattus norvegicus; experiment: Toxicity in cholesterol-fed Sprague-Dawley rat assessed as TSH level at 6 mg/kg/day, po qd for 1 week measured 3 to 6 hrs post last dose (reference value: 3.0 +/- 1.0 uIU/ml); assay type: organism-based; parameters: route oral; conditions: in vivo
[7] = test system: Rattus norvegicus; experiment: Toxicity in cholesterol-fed Sprague-Dawley rat assessed as heart weight at 6 mg/kg/day, po qd for 1 week measured 3 to 6 hrs post last dose (reference value: 1.14 +/- 0.12 g); assay type: organism-based; parameters: route oral; conditions: in vivo
[8] = test system: Rattus norvegicus; experiment: Toxicity in cholesterol-fed Sprague-Dawley rat assessed as heart rate at 6 mg/kg/day, po qd for 1 week measured 3 to 6 hrs post last dose (reference value: 383.0 +/- 26.7 bpm); assay type: organism-based; parameters: route oral; conditions: in vivo
[9] = test system: Rattus norvegicus; experiment: Reduction in plasma triglyceride level in cholesterol-fed Sprague-Dawley rat at 6 mg/kg/day, po qd for 1 week measured 3 to 6 hrs post last dose (reference value: 62 +/- 25 mg/dl); assay type: functional
[10] = test system: Rattus norvegicus; experiment: Reduction in plasma HDL-cholesterol in cholesterol-fed Sprague-Dawley rat at 6 mg/kg/day, po qd for 1 week measured 3 to 6 hrs post last dose (reference value: 22 +/- 6 mg/dl); assay type: functional
[11] = test system: Rattus norvegicus; experiment: Reduction in plasma free cholesterol in cholesterol-fed Sprague-Dawley rat at 6 mg/kg/day, po qd for 1 week measured 3 to 6 hrs post last dose (reference value: 36 +/- 9 mg/dl); assay type: functional
[12] = test system: Rattus norvegicus; experiment: Reduction in plasma LDL-cholesterol in cholesterol-fed Sprague-Dawley rat at 6 mg/kg/day, po qd for 1 week measured 3 to 6 hrs post last dose (reference value: 51 +/- 15 mg/dl); assay type: functional
[13] = test system: Rattus norvegicus; experiment: Reduction in plasma total cholesterol in cholesterol-fed Sprague-Dawley rat at 6 mg/kg/day, po qd for 1 week measured 3 to 6 hrs post last dose (reference value: 190 +/- 49 mg/dl); assay type: functional
[14] = test system: HepG2; experiment: Selectivity ratio of EC50 for human recombinant transfected in human HepG2 cells to EC50 for human recombinant TRbeta1 transfected in human HepG2; assay type: cell-based
[15] = test system: CV-1; experiment: Selectivity ratio of EC50 for human recombinant transfected in CV-1 cells to EC50 for human recombinant TRbeta1 transfected in CV-1 cells; assay type: cell-based
Summary of the method: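 CV-1 monkey kidney cells grown in DMEM with 10% FBS for 24 h at 37 °C and 5% CO2. Transfected (FuGENE) with hTRα1 or hTRβ1 plus a SEAP reporter for 24 h, then exposed to T3 or test compound for 8-10 h. SEAP was read as A405 of p-nitrophenol (pH 9.8, 30 min, RT). EC50 was set against T3 max = 100%; mean of four experiments; α/β ratio of EC50s.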

[16] = target: T1, Thyroid hormone receptor beta (Homo sapiens, UniProt P10828); experiment: Agonist activity at human recombinant TRbeta1 transfected in human HepG2 cells after 8 to 10 hrs by alkaline phosphatase reporter gene assay; assay type: cell-based
T1 sequence (P10828 whole entry): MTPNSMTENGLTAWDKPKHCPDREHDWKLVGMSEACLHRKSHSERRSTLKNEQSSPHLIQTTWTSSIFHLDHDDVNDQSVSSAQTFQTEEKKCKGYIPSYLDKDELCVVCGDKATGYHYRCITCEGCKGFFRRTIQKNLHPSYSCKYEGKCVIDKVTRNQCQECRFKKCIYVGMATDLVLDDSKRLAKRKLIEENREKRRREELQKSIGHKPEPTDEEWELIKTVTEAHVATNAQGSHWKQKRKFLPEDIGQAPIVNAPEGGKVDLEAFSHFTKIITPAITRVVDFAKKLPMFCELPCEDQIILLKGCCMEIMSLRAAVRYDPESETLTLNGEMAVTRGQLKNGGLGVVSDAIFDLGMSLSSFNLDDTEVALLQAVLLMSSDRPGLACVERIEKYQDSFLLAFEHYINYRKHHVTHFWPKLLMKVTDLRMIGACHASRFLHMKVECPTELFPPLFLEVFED

[17] = target: T1, Thyroid hormone receptor beta; experiment: Agonist activity at human recombinant TRbeta1 transfected in CV-1 cells after 8 to 10 hrs by alkaline phosphatase reporter gene assay; assay type: cell-based
[18] = target: T1, Thyroid hormone receptor beta; experiment: Displacement of [125I]-Triiodothyronine from human recombinant TRbeta1 ligand binding domain after 2 to 3 hrs by beta counting
[19] = target: T2, Thyroid hormone receptor alpha (Homo sapiens, UniProt P10827); experiment: Displacement of [125I]-Triiodothyronine from human recombinant TRalpha1 ligand binding domain after 2 to 3 hrs by beta counting
T2 sequence (P10827 whole entry): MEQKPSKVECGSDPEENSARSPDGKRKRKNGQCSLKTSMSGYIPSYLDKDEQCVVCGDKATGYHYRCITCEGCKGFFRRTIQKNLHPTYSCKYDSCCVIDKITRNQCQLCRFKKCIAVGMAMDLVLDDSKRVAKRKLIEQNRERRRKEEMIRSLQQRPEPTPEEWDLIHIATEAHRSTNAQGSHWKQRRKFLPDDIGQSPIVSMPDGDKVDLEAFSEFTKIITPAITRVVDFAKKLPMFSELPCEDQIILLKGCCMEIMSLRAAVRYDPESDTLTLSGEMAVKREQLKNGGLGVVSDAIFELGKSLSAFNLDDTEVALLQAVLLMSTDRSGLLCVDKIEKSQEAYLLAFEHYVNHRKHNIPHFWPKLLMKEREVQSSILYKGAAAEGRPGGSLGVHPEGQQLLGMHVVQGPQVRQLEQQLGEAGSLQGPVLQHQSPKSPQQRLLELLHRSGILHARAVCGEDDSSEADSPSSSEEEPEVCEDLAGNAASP

SMILES: Cc1ccc(NC(=O)CC(=O)O)c2ccn(Cc3ccc(O)c(C(C)C)c3)c12
- Activity [1]: 1.9 µg/dL
- Activity [2]: 1.3 uIU/ml
- Activity [3]: 1.18 g
- Activity [4]: 424.3 bpm
- Activity [5]: 2.4 µg/dL
- Activity [6]: 2.7 uIU/ml
- Activity [7]: 1.12 g
- Activity [8]: 401.8 bpm
- Activity [9]: 27 mg/dL
- Activity [10]: 20 mg/dL
- Activity [11]: 15 mg/dL
- Activity [12]: 20 mg/dL
- Activity [13]: 94 mg/dL
- Ratio EC50 [14]: 7.2
- Ratio EC50 [15]: 3.4
- EC50 [16]: 1300 nM
- EC50 [17]: 3100 nM
- IC50 [18]: 240 nM
- IC50 [19]: 5200 nM
